test system: Aspergillus niger; experiment: Minimum inhibitory concentration was evaluated in vitro againist P. As. niger 16404; format: functional
In short: (§1)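 Compounds in water, 50% Me₂SO–water or 100% Me₂SO. Disk-plate prescreen, with those active at 1000 μg/mL then titrated by autodilution. Fungi were grown in proteose peptone no. 3 maltose at 23 °C for 3-5 days. MIC was read as the lowest drug level showing no turbidity.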

Row | SMILES | MIC
1 | CCCCCCCCCCCC(=O)NNC(=O)C[n+]1ccccc1 | 170 µM
2 | CCCCCCCCCCCCCCCCCC(=O)NNC(=O)C[n+]1ccccc1 | > 34 µM
3 | CCCCCCCCCCCCCC(=O)NNC(=O)C[n+]1ccccc1 | 39 µM
4 | CCCCCCCCCC(=O)NNC(=O)C[n+]1ccccc1 | 1500 µM
5 | CCCCCCCC(=O)NNC(=O)C[n+]1ccccc1 | > 1600 µM
6 | CCCCCCCCCCCCCCCC(=O)NNC(=O)C[n+]1ccccc1 | 37 µM
7 | CCCCCCCC/C=C\CCCCCCCC(=O)NNC(=O)C[n+]1ccccc1 | > 34 µM

test system: Candida albicans; experiment: Minimum inhibitory concentration was evaluated in vitro againist P. Candida albicans 10231; format: functional; in short: as §1

Row | SMILES | MIC
8 | CCCCCCCCCCCC(=O)NNC(=O)C[n+]1ccccc1 | 170 µM
9 | CCCCCCCCCCCCCCCCCC(=O)NNC(=O)C[n+]1ccccc1 | > 17 µM
10 | CCCCCCCCCCCCCC(=O)NNC(=O)C[n+]1ccccc1 | 19.6 µM
11 | CCCCCCCCCC(=O)NNC(=O)C[n+]1ccccc1 | 730 µM
12 | CCCCCCCC(=O)NNC(=O)C[n+]1ccccc1 | > 1600 µM
13 | CCCCCCCCCCCCCCCC(=O)NNC(=O)C[n+]1ccccc1 | 18 µM
14 | CCCCCCCC/C=C\CCCCCCCC(=O)NNC(=O)C[n+]1ccccc1 | > 17 µM

test system: Escherichia coli; experiment: Minimum inhibitory concentration was evaluated in vitro againist Escherichia coli Vogel; format: functional
In short: (§2)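 Compounds dissolved in water, 50% Me₂SO–water or 100% Me₂SO. They were first screened by disk-plate, and those active at 1000 μg/mL went on to the autotitration method using an automatic diluting device. Bacteria were inoculated into tryptose phosphate broth and incubated at 37 °C for 18-20 h. MIC is the lowest drug level giving complete absence of growth (turbidity).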

Row | SMILES | MIC
15 | CCCCCCCCCCCC(=O)NNC(=O)C[n+]1ccccc1 | 340 µM
16 | CCCCCCCCCCCCCCCCCC(=O)NNC(=O)C[n+]1ccccc1 | > 69 µM
17 | CCCCCCCCCCCCCC(=O)NNC(=O)C[n+]1ccccc1 | > 39 µM
18 | CCCCCCCCCC(=O)NNC(=O)C[n+]1ccccc1 | > 1500 µM
19 | CCCCCCCC(=O)NNC(=O)C[n+]1ccccc1 | > 1600 µM
20 | CCCCCCCCCCCCCCCC(=O)NNC(=O)C[n+]1ccccc1 | > 37 µM
21 | CCCCCCCC/C=C\CCCCCCCC(=O)NNC(=O)C[n+]1ccccc1 | > 69 µM

test system: Klebsiella pneumoniae; experiment: Minimum inhibitory concentration was evaluated in vitro againist Klebsiella pneumoniae 39645; format: functional; in short: as §2

Row | SMILES | MIC
22 | CCCCCCCCCCCC(=O)NNC(=O)C[n+]1ccccc1 | 680 µM
23 | CCCCCCCCCCCCCCCCCC(=O)NNC(=O)C[n+]1ccccc1 | > 69 µM
24 | CCCCCCCCCCCCCC(=O)NNC(=O)C[n+]1ccccc1 | > 79 µM
25 | CCCCCCCCCC(=O)NNC(=O)C[n+]1ccccc1 | > 1500 µM
26 | CCCCCCCC(=O)NNC(=O)C[n+]1ccccc1 | > 1600 µM
27 | CCCCCCCCCCCCCCCC(=O)NNC(=O)C[n+]1ccccc1 | > 74 µM
28 | CCCCCCCC/C=C\CCCCCCCC(=O)NNC(=O)C[n+]1ccccc1 | > 69 µM

test system: Pseudomonas aeruginosa; experiment: Minimum inhibitory concentration was evaluated in vitro againist P. Ps. aeruginosa MGH-2; format: functional; in short: as §2

Row | SMILES | MIC
29 | CCCCCCCCCCCC(=O)NNC(=O)C[n+]1ccccc1 | 340 µM
30 | CCCCCCCCCCCCCCCCCC(=O)NNC(=O)C[n+]1ccccc1 | > 34 µM
31 | CCCCCCCCCCCCCC(=O)NNC(=O)C[n+]1ccccc1 | > 39 µM
32 | CCCCCCCCCC(=O)NNC(=O)C[n+]1ccccc1 | > 1500 µM
33 | CCCCCCCC(=O)NNC(=O)C[n+]1ccccc1 | > 1600 µM
34 | CCCCCCCCCCCCCCCC(=O)NNC(=O)C[n+]1ccccc1 | > 37 µM
35 | CCCCCCCC/C=C\CCCCCCCC(=O)NNC(=O)C[n+]1ccccc1 | > 34 µM

test system: Proteus mirabilis; experiment: Minimum inhibitory concentration was evaluated in vitro againist Proteus mirabilis MGH-1; format: functional; in short: as §2

Row | SMILES | MIC
36 | CCCCCCCCCCCC(=O)NNC(=O)C[n+]1ccccc1 | 1400 µM
37 | CCCCCCCCCCCCCCCCCC(=O)NNC(=O)C[n+]1ccccc1 | > 69 µM
38 | CCCCCCCCCCCCCC(=O)NNC(=O)C[n+]1ccccc1 | > 79 µM
39 | CCCCCCCCCC(=O)NNC(=O)C[n+]1ccccc1 | > 1500 µM
40 | CCCCCCCC(=O)NNC(=O)C[n+]1ccccc1 | > 1600 µM
41 | CCCCCCCCCCCCCCCC(=O)NNC(=O)C[n+]1ccccc1 | > 74 µM
42 | CCCCCCCC/C=C\CCCCCCCC(=O)NNC(=O)C[n+]1ccccc1 | > 69 µM

test system: Proteus vulgaris; experiment: Minimum inhibitory concentration was evaluated in vitro againist Proteus vulgaris 9920; format: functional; in short: as §2

Row | SMILES | MIC
43 | CCCCCCCCCCCC(=O)NNC(=O)C[n+]1ccccc1 | 680 µM
44 | CCCCCCCCCCCCCCCCCC(=O)NNC(=O)C[n+]1ccccc1 | > 69 µM
45 | CCCCCCCCCCCCCC(=O)NNC(=O)C[n+]1ccccc1 | > 79 µM
46 | CCCCCCCCCC(=O)NNC(=O)C[n+]1ccccc1 | > 1500 µM
47 | CCCCCCCC(=O)NNC(=O)C[n+]1ccccc1 | > 1600 µM
48 | CCCCCCCCCCCCCCCC(=O)NNC(=O)C[n+]1ccccc1 | > 74 µM
49 | CCCCCCCC/C=C\CCCCCCCC(=O)NNC(=O)C[n+]1ccccc1 | > 69 µM

test system: Staphylococcus aureus; experiment: Minimum inhibitory concentration was evaluated in vitro againist Staphylococcus aureus Smith.; format: functional; in short: as §2

Row | SMILES | MIC
50 | CCCCCCCCCCCC(=O)NNC(=O)C[n+]1ccccc1 | 85 µM
51 | CCCCCCCCCCCCCCCCCC(=O)NNC(=O)C[n+]1ccccc1 | > 34 µM
52 | CCCCCCCCCCCCCC(=O)NNC(=O)C[n+]1ccccc1 | 19.6 µM
53 | CCCCCCCCCC(=O)NNC(=O)C[n+]1ccccc1 | 366 µM
54 | CCCCCCCC(=O)NNC(=O)C[n+]1ccccc1 | > 1600 µM
55 | CCCCCCCCCCCCCCCC(=O)NNC(=O)C[n+]1ccccc1 | 4.6 µM
56 | CCCCCCCC/C=C\CCCCCCCC(=O)NNC(=O)C[n+]1ccccc1 | > 17 µM

test system: Streptococcus pyogenes; experiment: Minimum inhibitory concentration was evaluated in vitro againist P. Streptococcus pyogenes C-203; format: functional; in short: as §2

Row | SMILES | MIC
57 | CCCCCCCCCCCC(=O)NNC(=O)C[n+]1ccccc1 | 42 µM
58 | CCCCCCCCCCCCCCCCCC(=O)NNC(=O)C[n+]1ccccc1 | 1.1 µM
59 | CCCCCCCCCCCCCC(=O)NNC(=O)C[n+]1ccccc1 | 9.8 µM
60 | CCCCCCCCCC(=O)NNC(=O)C[n+]1ccccc1 | 370 µM
61 | CCCCCCCC(=O)NNC(=O)C[n+]1ccccc1 | 1600 µM
62 | CCCCCCCCCCCCCCCC(=O)NNC(=O)C[n+]1ccccc1 | 9.1 µM
63 | CCCCCCCC/C=C\CCCCCCCC(=O)NNC(=O)C[n+]1ccccc1 | 1.1 µM

test system: Trichophyton benhamiae; experiment: Minimum inhibitory concentration was evaluated in vitro againist P. Trichophyton mentagrophytes 9129; format: functional, Arthroderma benhamiae; in short: as §1

Row | SMILES | MIC
64 | CCCCCCCCCCCC(=O)NNC(=O)C[n+]1ccccc1 | 170 µM
65 | CCCCCCCCCCCCCCCCCC(=O)NNC(=O)C[n+]1ccccc1 | > 17 µM
66 | CCCCCCCCCCCCCC(=O)NNC(=O)C[n+]1ccccc1 | 39 µM
67 | CCCCCCCCCC(=O)NNC(=O)C[n+]1ccccc1 | 1500 µM
68 | CCCCCCCC(=O)NNC(=O)C[n+]1ccccc1 | > 1600 µM
69 | CCCCCCCCCCCCCCCC(=O)NNC(=O)C[n+]1ccccc1 | 37 µM
70 | CCCCCCCC/C=C\CCCCCCCC(=O)NNC(=O)C[n+]1ccccc1 | > 17 µM

Source: ChEMBL document CHEMBL1121546, “Studies on antimicrobial agents. 1. Synthesis and relation between the antimicrobial activities and certain physicochemical properties of some N'-(pyridinoacetyl) fatty acid hydrazides” (1980)
